The results in this text go back to ChEMBL document CHEMBL3243966, “Synthesis of substituted 1-hydroxy-2-naphthanilides as potential cestodicidal agents” (J Med Chem, 1978).

The subject of data set [1] is Rodentolepis nana. Briefly: Cestodicidal activity against Hymenolepis nana infected in rat assessed as reduction in 98 to 100% of worm load at 250 mg/kg, po after 3 days. The data set is classed as functional, organism-based. Details: dose 250 mg/kg. The procedure, abridged:
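Newly weaned male Freiburg-strain rats (25-30 g) infected orally with 200 viable H. nana ova; faecal ova-positive animals treated on day 15 after overnight fast. Single oral dose, starting at 250 mg/kg, then 100, 50, 13, 7.5 mg/kg; three treated, three untreated controls per group. Sacrificed day 3 post-treatment after fasting; small intestine worms collected and scored. Minimum effective dose: lowest giving score ≤10% of control.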

Data set [2] relates to Rodentolepis nana. Briefly: Cestodicidal activity against Hymenolepis nana infected in po dosed rat assessed as […] after 3 days. Format: functional. As to conditions: 72 h, read-out: MED.
Data set [3] deals with Taenia. Briefly: Cestodicidal activity against Taenia species infected in dog assessed as reduction in worm load at 10 mg/kg, po relative to control. Format: functional. Also on record: scale not given: the % may be the effect or the level left. The procedure, abridged: (§1)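 Single oral 10 mg/kg dose, with worm-load reduction as the read-out. H. diminuta was tested in rats; Taenia sp. was tested in naturally infected dogs.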

The subject of data set [4] is Rattus norvegicus. The data set can be described thus: Toxicity in rat at 5 g/kg, po assessed as mortality. The data set is classed as organism-based. As to conditions: in vivo, 5000 mg/kg.
Data set [5] deals with Rattus norvegicus. Briefly: Toxicity in rat infected with Hymenolepis nana at 1 g/kg. The data set is classed as organism-based. The settings on record: in vivo, 1000 mg/kg. The procedure, abridged:
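Young rats infected with H. nana received 1 g/kg, and tolerance was assessed.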

Data set [6] concerns Rattus norvegicus. The data set can be described thus: Toxicity in rat at 5 g/kg, ip assessed as mortality. Format: organism-based. As to conditions: in vivo, 5000 mg/kg.
In data set [7] the test system is Canis familiaris. Briefly: Toxicity in ip dosed dog. The data set is classed as organism-based, Canis lupus familiaris. As to conditions: in vivo. The procedure, abridged: (§2)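 Acute toxicity study in Mastomys natalensis and dogs, with the compound given orally or intraperitoneally.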
The test system of data set [8] is Rattus norvegicus. The data set can be described thus: Toxicity in rat at 5 g/kg, ip. As to conditions: in vivo, 5000 mg/kg. Format: organism-based.
Data set [9] relates to Mastomys natalensis. The data set can be described thus: Toxicity in ip dosed natal multimammate mouse. Format: organism-based. The settings on record: in vivo. The procedure, abridged:
as §2

Data set [10] relates to Mastomys natalensis. The data set can be described thus: Toxicity in po dosed natal multimammate mouse. The data set is classed as organism-based. The settings on record: in vivo. In short, it runs like this: as §2
A short description of data set [11]: Cestodicidal activity against Hymenolepis diminuta infected in rat assessed as reduction in worm load at 10 mg/kg, po relative to control. The data set is classed as functional. Also on record: scale not given: the % may be the effect or the level left. In short, it runs like this: as §1
For data set [12], the system named is Rattus norvegicus. Briefly: Toxicity in rat at 5 g/kg, po. Format: organism-based. As to conditions: in vivo, 5000 mg/kg.
In data set [13] the test system is Canis familiaris. The data set can be described thus: Toxicity in po dosed dog. As to conditions: in vivo. Format: organism-based, Canis lupus familiaris. In short, it runs like this:
as §2

The source made the active and inactive calls. No cut-off for these calls is given here.

As for `O=c1oc2c(ccc3ccccc32)c(=O)n1-c1ccccc1[N+](=O)[O-]`, the outcome in [1] was inactive.
Regarding `O=C(Nc1ccc([N+](=O)[O-])cc1Cl)c1cc(Br)c2ccccc2c1O`, the minimal effective dose in [2] stood at 13 mg/kg.
On to `O=C(Nc1ccc(N2CCN(c3ccccc3)CC2)c([N+](=O)[O-])c1)c1ccc2ccccc2c1O`, for which the result in [1] was inactive.
On the same count and under the same terms, the result for `O=c1oc2c(cc(Br)c3ccccc32)c(=O)n1-c1ccc(Cl)cc1Cl` reads “inactive”; that for `Nc1ccc(NC(=O)c2cc(Br)c3ccccc3c2O)cc1`, “inactive”.
On the same count and under the same terms, to `O=c1c2cc(Br)c3ccccc3c2oc(=S)n1-c1ccc([N+](=O)[O-])cc1` belongs “inactive”; to `O=C(Nc1ccc([N+](=O)[O-])cc1)c1ccc2ccccc2c1O`, “inactive”.
Consider `O=C(Nc1ccc(N=C=S)cc1Cl)c1cc(Br)c2ccccc2c1O`, for which, in data set [2], the minimal effective dose was 250 mg/kg.
On to `O=C(Nc1ccc(N2CCCCC2)c([N+](=O)[O-])c1)c1ccc2ccccc2c1O`, for which, in data set [1], the result was inactive.
Regarding `O=c1oc2c(cc(Br)c3ccccc32)c(=O)n1-c1ccc(Cl)cc1[N+](=O)[O-]`, the result in [1] was inactive.
Take `O=C(Nc1ccc([N+](=O)[O-])cc1Cl)c1cc(Cl)ccc1O` [NICLOSAMIDE]: the minimal effective dose in data set [2] came to 50 mg/kg.
In the case of `Nc1cc(NC(=O)c2ccc3ccccc3c2O)ccc1Cl`, the result in data set [1] was inactive.
Consider `O=c1c2ccc3ccccc3c2oc(=S)n1-c1ccccc1[N+](=O)[O-]`, for which, in data set [1], the outcome was inactive.
The same measure, in the same setting: the result for `O=c1oc2c(ccc3ccccc32)c(=O)n1-c1ccc([N+](=O)[O-])cc1` reads “inactive”.
For `CC1CCN(c2ccc(NC(=O)c3ccc4ccccc4c3O)cc2[N+](=O)[O-])CC1`, the outcome in data set [1] was inactive.
Consider `O=C(Nc1ccccc1[N+](=O)[O-])c1ccc2c(Br)cccc2c1O`, for which, in data set [2], the minimal effective dose turned out to be 250 mg/kg.
Turning to `Nc1ccccc1NC(=O)c1cc(Br)c2ccccc2c1O`, the outcome in [1] was inactive.
Same read-out and setting: to `O=c1c2cc(Br)c3ccccc3c2oc(=S)n1-c1ccc(Cl)cc1[N+](=O)[O-]` belongs “inactive”.
As for `O=C(Nc1ccc(Cl)c([N+](=O)[O-])c1)c1ccc2ccccc2c1O`, the outcome in data set [1] was inactive.
Still for that read-out and setting: the result for `Nc1ccc(NC(=O)c2ccc3ccccc3c2O)cc1` reads “inactive”; that for `O=c1c2cc(Br)c3ccccc3c2oc(=S)n1-c1ccccc1[N+](=O)[O-]`, “inactive”.
On the same count and under the same terms, the result for `O=c1c2ccc3ccccc3c2oc(=S)n1-c1ccc(Cl)c([N+](=O)[O-])c1` reads “inactive”; that for `CC1CCCN(c2ccc(NC(=O)c3ccc4ccccc4c3O)cc2[N+](=O)[O-])C1` (stereo not given), “inactive”.
As to `O=C(Nc1ccc(Cl)c(N=C=S)c1)c1cc(Br)c2ccccc2c1O`, the minimal effective dose in [2] turned out to be 100 mg/kg.
On to `O=c1c2ccc3ccccc3c2oc(=S)n1-c1ccc(Cl)cc1[N+](=O)[O-]`, for which the outcome in [1] was inactive.
On the same count and under the same terms, the result for `O=C(Nc1ccc(N2CCOCC2)c([N+](=O)[O-])c1)c1ccc2ccccc2c1O` reads “inactive”; that for `Nc1cc(Cl)ccc1NC(=O)c1ccc2ccccc2c1O`, “inactive”; that for `O=C(Nc1ccccc1[N+](=O)[O-])c1ccc2ccccc2c1O`, “inactive”.
Regarding `O=C(Nc1ccc(N=C=S)cc1Cl)c1ccc2ccccc2c1O`, the Activity is reported as 100% in [3]; “Non-toxic” in [4]; “Non-toxic” in data set [5]; “Non-toxic” in [6]; “Non-toxic” in data set [7]; “Non-toxic” in [8]. For the same compound, the Activity result in [9] is “Non-toxic”; in [10], “Non-toxic”; in [11], 100%; in data set [12] it was “Non-toxic”; in data set [13], “Non-toxic”. Besides, the minimal effective dose in [2] stood at 7.5 mg/kg.
On to `O=C(Nc1ccc([N+](=O)[O-])cc1Cl)c1ccc2ccccc2c1O`, for which the result in data set [1] was inactive.
As for `O=C(Nc1ccc(Cl)cc1Cl)c1cc(Br)c2ccccc2c1O`, the minimal effective dose in [2] was 50 mg/kg.
Take `O=C(Nc1ccc(N=C=S)cc1)c1ccc2ccccc2c1O`: in data set [2], the minimal effective dose was found to be 100 mg/kg.
Turning to `O=C(Nc1ccc(Cl)cc1[N+](=O)[O-])c1ccc2ccccc2c1O`, in data set [1], the result was inactive.
On to `CN1CCN(c2ccc(NC(=O)c3ccc4ccccc4c3O)cc2[N+](=O)[O-])CC1`, for which, in data set [1], the result was inactive.
The same measure, in the same setting: the result for `O=C(Nc1ccc(N2CCCC2)c([N+](=O)[O-])c1)c1ccc2ccccc2c1O` reads “inactive”; that for `O=c1oc2c(cc(Br)c3ccccc32)c(=O)n1-c1ccc([N+](=O)[O-])cc1Cl`, “inactive”.
The same measure, in the same setting: to `O=c1c2cc(Br)c3ccccc3c2oc(=S)n1-c1ccc([N+](=O)[O-])cc1Cl` belongs “inactive”; to `Nc1ccc(NC(=O)c2cc(Br)c3ccccc3c2O)c(Cl)c1`, “inactive”.
Still for that read-out and setting: the result for `O=C(Nc1ccc(Cl)cc1Cl)c1ccc2ccccc2c1O` reads “inactive”; that for `O=c1c2ccc3ccccc3c2oc(=S)n1-c1ccc(Cl)cc1Cl`, “inactive”; that for `O=c1c2ccc3ccccc3c2oc(=S)n1-c1ccc([N+](=O)[O-])cc1`, “inactive”.
Consider `O=c1oc2c(ccc3ccccc32)c(=O)n1-c1ccc([N+](=O)[O-])cc1Cl`, for which the result in [1] was inactive.
On to `Nc1ccccc1NC(=O)c1ccc2ccccc2c1O`, for which, in data set [1], the result was inactive.
The same measure, in the same setting: the result for `O=c1oc2c(ccc3ccccc32)c(=O)n1-c1ccc(Cl)c([N+](=O)[O-])c1` reads “inactive”; that for `Nc1ccc(NC(=O)c2ccc3ccccc3c2O)c(Cl)c1`, “inactive”.
Same read-out and setting: the result for `O=c1c2ccc3ccccc3c2oc(=S)n1-c1ccc([N+](=O)[O-])cc1Cl` reads “inactive”.
For the compound `O=C(Nc1ccc(Cl)cc1[N+](=O)[O-])c1cc(Br)c2ccccc2c1O`, the minimal effective dose in data set [2] worked out at 250 mg/kg.
Regarding `O=c1oc2c(ccc3ccccc32)c(=O)n1-c1ccc(Cl)cc1Cl`, in data set [1], the outcome was inactive.
Regarding `O=C(Nc1ccc([N+](=O)[O-])cc1)c1cc(Br)c2ccccc2c1O`, the minimal effective dose in data set [2] came out at 100 mg/kg.
